Compound activity from PubChem BioAssay.
Only some compounds are listed: those with a hit (about 3.7% of all), similar ones and a draw of the others.
KCNK3 inh – human KCNK3 channel inhibitors, primary screen, CHO cells, FluxOR thallium flux, B-score | Potassium channel subfamily K member 3 (Homo sapiens), O14649 | FluxOR fluorescence; active compounds read low | B-score at 10 µM | 340,000 tested, 0.84% active | AID 602410, 2012;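 active = B-score under library mean minus 4 SD, starting fluorescence ratio at most library mean plus 5 SD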;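 note: more negative B-score means stronger inhibition of thallium flux through KCNK3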
Target sequence (O14649 whole entry, looked up): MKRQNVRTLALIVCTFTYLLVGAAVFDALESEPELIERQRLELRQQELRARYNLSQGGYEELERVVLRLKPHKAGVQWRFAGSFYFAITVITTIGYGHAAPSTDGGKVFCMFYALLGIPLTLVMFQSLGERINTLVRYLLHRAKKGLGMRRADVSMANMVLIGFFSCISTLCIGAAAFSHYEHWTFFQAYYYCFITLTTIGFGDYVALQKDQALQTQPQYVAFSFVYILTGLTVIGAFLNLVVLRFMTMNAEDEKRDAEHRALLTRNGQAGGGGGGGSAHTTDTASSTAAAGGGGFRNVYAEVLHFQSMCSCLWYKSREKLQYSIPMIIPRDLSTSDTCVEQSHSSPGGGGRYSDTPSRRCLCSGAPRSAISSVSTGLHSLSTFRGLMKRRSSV
KCNQ1 inh – inhibitors of human KCNQ1 channel, primary screen, cell-based, thallium flux, high-throughput | AID 2642, 2010 | 310,000 tested, 1.3% active | B-score at 10 µM | CHO-K1 KCNQ1, FluxOR thallium flux fluorescence; active compounds read high;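 active = compounds whose thallium flux B-score, printed positive for inhibition, exceeds three library SD while starting fluorescence stays within three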;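 note: channel opened by potassium depolarization with thallium stimulus after 20 min compound exposure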
hERG protect – hERG rescue from dofetilide block, primary screen, cell-based, CHO-hERG, FluxOR thallium flux, dofetilide IC70; Voltage-gated inwardly rectifying potassium channel KCNH2 (Homo sapiens), Q12809; 310,000 tested, 0.51% active; activation (rescue from dofetilide block), less the hit threshold, % at 10 µM; dofetilide IC70 present;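 active = activation above the mean of controls blocked by dofetilide plus 5 SD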;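 note: thallium influx through hERG after potassium depolarization seen as dye fluorescence rise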
KCNQ1 act – potentiators or activators of KCNQ1 channel, primary screen, cell-based, thallium flux, high-throughput; Potassium voltage-gated channel subfamily KQT member 1 (Homo sapiens), P51787; B-score at 10 µM; CHO-K1 KCNQ1, thallium flux FluxOR fluorescence; active compounds read high; AID 2648, 2010; 310,000 tested, 0.35% active;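 active = fluorescence ratio B-score, a plate-corrected score, at least three library SD, with initial intensity B-score within 5 SD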
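Assay system: CHO-K1 cells stably expressing KCNQ1. Medium: assay buffer for compound exposure, DMSO matched across wells. Timing: 37 °C overnight plating, 90-min dark dye load, 20-min compound pretreatment. Signal: kinetic FluxOR fluorescence, 10 s baseline plus 110 s post-stimulus.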
KCNK9 inh – KCNK9 potassium channel inhibitors, primary screen, HEK293 cells, thallium flux. Potassium channel subfamily K member 9 (Homo sapiens), Q9NPC2. FluxOR thallium flux fluorescence; active compounds read low. B-score at 10 µM. 310,000 tested, 1.2% active. AID 488922, 2010;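 active = ratio B-score over 3 SD below the library mean, with starting fluorescence within 5 SD of its mean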;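 note: negative B-score means less thallium flux so channel inhibition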
Kir21 inh – inhibitors of mouse Kir2.1 inward-rectifier potassium channel; Inward rectifier potassium channel 2 (Mus musculus), P35561; HEK293-Kir2.1, FluxOR thallium flux fluorescence; active compounds read low; B-score at 10 µM; 310,000 tested, 0.85% active;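 active = fluorescence ratio B-score at or below minus 3 SD of library scores, with starting-brightness B-score within 2 SD, cut at about -4.2 in these data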;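 note: channel flux triggered by added potassium and thallium sulfate stimulus; B-score of peak minus minimum fluorescence over baseline after thallium stimulus; more negative B-score means stronger Kir2.1 block with less thallium influx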
Active calls of the source: *; i = inactive; / = no result shown.

SMILES	KCNK3 inh	KCNQ1 inh	hERG protect	KCNQ1 act	KCNK9 inh	Kir21 inh
COc1ccccc1CNC(=S)Nc1ccc(F)cc1	i	i	-2	i	i	-4.7*
O=C(Oc1ccc(=O)n(-c2ccccc2)n1)c1ccccc1	i	i	-7	i	i	-7.4*
Cc1ccc(-c2cc(-c3ccc(F)cc3)n[nH]2)c(O)c1	i	6*	-3	i	i	-0.87
Cc1nnc(C)n1/N=C/c1cc(Br)ccc1O	i	i	-6	i	i	1.3
O=C(Nc1ccc(OCC(F)(F)C(F)F)c(C(F)(F)F)c1)c1ccccc1O	i	i	-8	i	-6.6*	0.99
CCCNC(=O)Cn1c(=O)oc2ccccc21	i	i	-3	i	i	-1.1
O=C(NCc1cccnc1)NC(=O)c1ccc(Cl)cc1	i	i	-11	i	i	1.3
O=C1CCCc2c1ccc1ccccc21	i	/	/	/	/	/
O=Cc1c(N2CCN(CCO)CC2)nc2ccccn2c1=O	i	13*	-16	i	i	-3.3
COc1ccc(CN(C)C(=O)CNC(=O)Cc2cccc3ccccc23)c(OC)c1OC	i	i	-6	i	i	-0.09
COc1ccc(-c2cc(C(=O)OCC(=O)NC(C)C)c3ccccc3n2)cc1	i	i	-5	i	i	-4.4*
CCOC(=O)C1=C(c2ccccc2)NC(=O)NC1c1ccc(OC)cc1 (centres undefined)	i	i	0	i	i	0.31
CC(=O)Nc1cccc(C(=O)/C=C/c2ccc(Br)cc2)c1	i	i	-17	i	i	-6*
CN(Cc1cnn(Cc2ccccc2)c1)C(=O)CN=C1NS(=O)(=O)c2ccccc21	i	/	/	/	/	/
O=[N+]([O-])c1ccc(O)c(C=Nc2ccc3c(c2)OCCO3)c1	i	i	-10	i	i	1
COC(=O)CNC(c1ccccc1)c1cc(Br)ccc1NS(=O)(=O)c1ccccc1 (centres undefined)	i	i	-7	i	-6.6*	-0.06
CCCCn1nc2cc(C(=O)NCc3ccc(C(F)(F)F)cc3C(F)(F)F)ccc2c1OCC	i	6*	-8	i	i	0.22
Fc1ccc(C2=NN(c3ccccc3)C(c3ccco3)C2)cc1 (centres undefined)	i	i	-28	i	i	-0.83
COc1ccccc1CNC(=O)C1CCC(CNS(=O)(=O)c2cccc3cccnc23)CC1 (centres undefined)	i	i	-5	i	i	0
Cc1nc(N2CCC(C)CC2)c2c(C)c(C(=O)Nc3ccccc3C(F)(F)F)sc2n1	i	i	-14	i	-7.4*	-1.6
Cc1nc(N2CCCCC2)c2c(-c3cccs3)csc2n1	i	i	-22	i	-7.3*	-0.3
O=C(CSc1nccc(-c2cccs2)n1)Nc1cccc(Cl)c1	i	i	-5	i	i	-0.62
O=C(OCC(=O)N1CCC(Cc2ccccc2)CC1)c1cc(Br)ccc1O	i	/	/	/	/	/
Cc1cc(N2CCN(c3ccccc3)CC2)nc(-c2ccccc2)n1	i	i	-2	i	-7.6*	-1.6
CC(C)CCNC(=O)C1CCC(CNc2c(N3CCCC3)c(=O)c2=O)CC1 (centres undefined)	i	i	-4	i	i	-0.32
SMILES	KCNK3 inh	KCNQ1 inh	hERG protect	KCNQ1 act	KCNK9 inh	Kir21 inh
O=[N+]([O-])c1ccc(O)c(/C=N/n2c(-c3ccccc3)n[nH]c2=S)c1	i	7*	-26	i	i	-1.9
CC(NC(=O)COC(=O)c1cc(NS(=O)(=O)c2ccc(Cl)c([N+](=O)[O-])c2)ccc1O)C1CC2CCC1C2 (centres undefined)	i	11*	-13	i	i	-1.4
Cc1cc(C(=O)Nc2ccncc2)c(C)o1	i	/	/	/	/	/
COc1cc(NC(=O)c2ccc([N+](=O)[O-])cc2)c(OC)cc1NC(=O)CC(C)C	i	i	-5	i	i	-0.02
CCOC(=O)c1cc(-c2ccccc2)sc1NC(=O)C(C)N1C(=O)c2ccccc2C1=O (centres undefined)	i	i	-3	i	-8*	0.72
O=C(Cn1ncc2c(=O)oc3ccccc3c21)N1CCN(C(=O)c2ccco2)CC1	i	i	-12	8*	i	1.2
O=C(Nc1nc2ccsc2c(=O)s1)c1ccc(F)cc1	i	i	-9	i	i	-0.96
Fc1cccc2sc(Nc3nc4ccccc4s3)nc12	i	i	13*	i	i	-0.1
O=C(c1ccco1)N1CCCN(Cc2nc(-c3ccc4c(c3)OCO4)no2)CC1	i	i	-14	i	i	0.61
CC(=O)c1ccc(NC(=O)N2CCCC(C(=O)c3ccc4c(c3)OCO4)C2)cc1 (centres undefined)	i	i	-14	i	i	1.3
NC(N)=N/N=C/c1ccc(Cl)c(Cl)c1	i	i	-4	i	i	-5*
NS(=O)(=O)c1ccc(N2N=C(c3ccccc3)CC2c2ccc(F)cc2)cc1 (centres undefined)	i	6*	-10	i	-7.7*	1.3
Cc1ccc(NC(=O)CSc2nc3nc(C)c(Br)cc3[nH]2)cc1F	i	i	-6	i	i	0.58
CC(=O)c1ccc(N2CCN(C(=O)CCS(=O)(=O)c3ccc4c(c3)CCN4C(C)=O)CC2)cc1	i	i	-12	i	i	0.9
Nc1nc(CCl)nc(Nc2ccc3ccccc3c2)n1	i	i	-10	13*	i	-0.43
CC(Oc1ccc(Cl)cc1Cl)C(=O)NCCC1=CCCCC1 (centres undefined)	i	i	-3	i	i	-7*
C[C@@H](NC(=O)/C(C#N)=C/c1ccc(O)c(O)c1)c1ccccc1	i	/	/	/	/	/
COc1ccc(N2CCN(C(=O)CSc3nnc4n3C(C)(C)Cc3ccccc3-4)CC2)cc1	i	i	-13	i	i	-0.1
O=c1ccc(-c2nc3ccccc3n2Cc2ccc(Cl)cc2)c[nH]1	i	i	-12	10*	i	-0.08
COc1ccc(C(O)c2nc3ccccc3n2C(C)C)cc1 (centres undefined)	i	i	-8	i	i	-1.3
Cc1ccc(O)c(-c2cc(C(=O)Nc3ccc(S(=O)(=O)Nc4nccc(C)n4)cc3)[nH]n2)c1	i	i	-10	i	i	-0.19
COc1ccc(OCc2nnc(SCC(=O)c3c(N)n(C)c(=O)n(C)c3=O)n2-c2ccccc2F)cc1	/	i	2	i	i	0.53
